Data as given in ChEMBL document CHEMBL4266038, “Total Synthesis of Xanthoangelol B and Its Various Fragments: Toward Inhibition of Virulence Factor Production of Staphylococcus aureus” (J Med Chem, 2018).
Active and inactive are the calls of the source. The rule behind the calls is not given here.

How the values were obtained:
[1] = system: Staphylococcus aureus subsp. aureus USA300; test: Inhibition of methicillin-resistant Staphylococcus aureus USA300 SaeRS Tn551 deletion mutant assessed as reduction in alpha-hemolysin mediated hemolysis of human erythrocytes at 15 uM after 8 hrs by ELISA relative to control
Procedure, shortened: (§1)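 Overnight cultures of wild-type USA300 or the saeS mutant were diluted 1:100 in TSB and grown to OD600 = 1. Cells at 5x10^5/ml were grown with compound for 8 h at 37 °C, 250 rpm. Supernatants were mixed 1:1 with 5% DPBS-washed human RBC for 30 min, then centrifuged, and hemolysis was read at OD540. Experiments were run in triplicate.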

[2] = system: Staphylococcus aureus subsp. aureus USA300; test: Inhibition of methicillin-resistant Staphylococcus aureus USA300 SaeRS assessed as reduction in alpha-hemolysin mediated hemolysis of human erythrocytes at 8 uM after 8 hrs by ELISA; procedure, shortened: as §1
[3] = system: Staphylococcus aureus subsp. aureus USA300; test: Inhibition of methicillin-resistant Staphylococcus aureus USA300 SaeRS assessed as reduction in alpha-hemolysin mediated hemolysis of human erythrocytes at 4 uM after 8 hrs by ELISA; procedure, shortened: as §1
[4] = system: Staphylococcus aureus subsp. aureus USA300; test: Inhibition of methicillin-resistant Staphylococcus aureus USA300 SaeRS Tn551 deletion mutant assessed as reduction in alpha-hemolysin mediated hemolysis of human erythrocytes at 8 uM after 8 hrs by ELISA relative to control; procedure, shortened: as §1

SMILES | inhibition [1] | inhibition [2] | inhibition [3] | inhibition [4]
C=C(C)C(O)CC/C(C)=C/Cc1c(O)ccc(C(=O)CC(O)c2ccc(O)cc2)c1O (stereo unspecified) | 87.4% | Active | Active | 
C=C(C)C(O)CC/C(C)=C/Cc1c(O)ccc(C(=O)/C=C/c2ccc(O)cc2)c1O (stereo unspecified) [XANTHOANGELOL B] |  | Active | Active | 86.9%
